What all share (assay type): functional
The nature of experiment [1]: Antioxidant activity assessed as hydrogen peroxide radical scavenging activity.
Experiment [2] can be described thus: Antitumor activity against mouse DLA cells after 3 hrs by trypan blue dye exclusion assay. In short, it runs like this:
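DLA cells were grown in the peritoneal cavity of albino mice (25-30 g) by i.p. injection of 1×10^6 cells/mL. Cells were harvested on day 15, washed three times in HBSS and adjusted to 2×10^6 cells/mL. Cells were exposed to graded drug concentrations in PBS (1:1 volume) for 3 h at 37 °C, 5% CO2. Viability was counted by haemocytometer after 1:1 mixing with 0.4% trypan blue, and % inhibition and CTC50 were calculated.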

Experiment [3] can be described thus: Antioxidant activity assessed as inhibition of superoxide radical-induced NBT reduction by alkaline DMSO method.

≈ marks a conversion by molar mass, not a printed value.

By IC50 is commonly meant the midpoint of a concentration-inhibition curve. As a reminder, the CC50 is the concentration that lowers cell viability or growth by half.

Consider `COc1cc(C2=NC(N)OC(c3ccc(Nc4c5ccccc5nc5ccccc45)cc3)=C2)ccc1O` (configuration not stated), for which the IC50 in experiment [1] was 14.5 µg/mL (≈ 29.7 µM); in experiment [3], 24.02 µg/mL (≈ 49.2 µM). In experiment [2], this molecule gave a CC50 of 250 µg/mL (≈ 512 µM).
Consider `O=C(/C=C/c1cccc(Cl)c1)c1ccc(Nc2c3ccccc3nc3ccccc23)cc1`, for which the IC50 in experiment [1] is > 1000 µg/mL; in experiment [3] it was > 500 µg/mL.
Consider `NC1N=C(c2ccccc2)C=C(c2ccc(Nc3c4ccccc4nc4ccccc34)cc2)O1` (configuration not stated), for which the IC50 in experiment [1] is 17.23 µg/mL (≈ 38.9 µM); in experiment [3] it was 22.27 µg/mL (≈ 50.3 µM). The CC50 in experiment [2] is 425 µg/mL (≈ 960 µM).
The like results for `NC1N=C(c2ccc([N+](=O)[O-])cc2)C=C(c2ccc(Nc3c4ccccc4nc4ccccc34)cc2)O1` (configuration not stated) were, in that order, 24.03 µg/mL (≈ 49.3 µM), 47.5 µg/mL (≈ 97.4 µM) and 725 µg/mL (≈ 1490 µM).
`O=C(/C=C/c1ccccc1Cl)c1ccc(Nc2c3ccccc3nc3ccccc23)cc1`: the results for the IC50 in experiment [1] and in experiment [3] were > 1000 µg/mL and > 500 µg/mL, respectively.
For the molecule `CC1=NC(N)OC(c2ccc(Nc3c4ccccc4nc4ccccc34)cc2)=C1` (configuration not stated), the results for the IC50 in experiment [1] and in experiment [3] were 14.2 µg/mL (≈ 37.3 µM) and 26.3 µg/mL (≈ 69.1 µM), respectively. This molecule had a cytotoxic concentration (CC50) in experiment [2] of 140 µg/mL (≈ 368 µM).
Consider `NC1N=C(c2ccc(Cl)cc2Cl)C=C(c2ccc(Nc3c4ccccc4nc4ccccc34)cc2)O1` (configuration not stated), for which the figures for the IC50 in experiment [1] and in experiment [3] were 20.03 µg/mL (≈ 39.2 µM) and 28.02 µg/mL (≈ 54.8 µM), respectively. In addition, the CC50 in experiment [2] amounted to 180 µg/mL (≈ 352 µM).
Take `C/C=C/C(=O)c1ccc(Nc2c3ccccc3nc3ccccc23)cc1`: the IC50 in experiment [1] is > 1000 µg/mL; in experiment [3] it was > 500 µg/mL.
In the case of `NC1N=C(c2cccc(Cl)c2)C=C(c2ccc(Nc3c4ccccc4nc4ccccc34)cc2)O1` (configuration not stated), the figures for the IC50 in experiment [1] and in experiment [3] were 36.01 µg/mL (≈ 75.5 µM) and 37.43 µg/mL (≈ 78.5 µM), respectively. Also, in experiment [2], the CC50 is 820 µg/mL (≈ 1720 µM).
With `O=C(/C=C/c1ccc([N+](=O)[O-])cc1)c1ccc(Nc2c3ccccc3nc3ccccc23)cc1`, the IC50 is > 1000 µg/mL in experiment [1] and > 500 µg/mL in experiment [3].
As to `O=C(/C=C/c1cccc([N+](=O)[O-])c1)c1ccc(Nc2c3ccccc3nc3ccccc23)cc1`, the IC50 in experiment [1] is > 1000 µg/mL; in experiment [3], > 500 µg/mL.
The like results for `O=C(/C=C/c1ccc(Cl)cc1Cl)c1ccc(Nc2c3ccccc3nc3ccccc23)cc1` were, in that order, > 1000 µg/mL and > 500 µg/mL.
`NC1N=C(c2ccc(Cl)cc2)C=C(c2ccc(Nc3c4ccccc4nc4ccccc34)cc2)O1` (configuration not stated): the IC50 in experiment [1] amounted to 30.01 µg/mL (≈ 62.9 µM); in experiment [3], 68.13 µg/mL (≈ 143 µM). In experiment [2], this molecule had a CC50 of 640 µg/mL (≈ 1340 µM).
Turning to `COc1ccc(C2=NC(N)OC(c3ccc(Nc4c5ccccc5nc5ccccc45)cc3)=C2)cc1OC` (configuration not stated), the half-inhibitory concentration (IC50) worked out at 18.06 µg/mL (≈ 35.9 µM) in experiment [1] and 28.01 µg/mL (≈ 55.7 µM) in experiment [3]. In addition, the CC50 in experiment [2] was 190 µg/mL (≈ 378 µM).
Turning to `NC1N=C(c2cccc([N+](=O)[O-])c2)C=C(c2ccc(Nc3c4ccccc4nc4ccccc34)cc2)O1` (configuration not stated), the figures for the IC50 in experiment [1] and in experiment [3] were 12 µg/mL (≈ 24.6 µM) and 29.03 µg/mL (≈ 59.5 µM), respectively. In addition, the CC50 in experiment [2] is 600 µg/mL (≈ 1230 µM).
As to `O=C(/C=C/c1ccccc1)c1ccc(Nc2c3ccccc3nc3ccccc23)cc1`, the 50% inhibitory concentration (IC50) was > 1000 µg/mL in experiment [1] and > 500 µg/mL in experiment [3].
Turning to `COc1ccc(/C=C/C(=O)c2ccc(Nc3c4ccccc4nc4ccccc34)cc2)cc1OC`, the IC50 is > 1000 µg/mL in experiment [1] and > 500 µg/mL in experiment [3].
On to `O=C1O[C@H]([C@@H](O)CO)C(O)=C1O` [ASCORBIC ACID], for which the IC50 was 18.6 µg/mL (≈ 106 µM) in experiment [1] and 24.77 µg/mL (≈ 141 µM) in experiment [3].
With `O=C(/C=C/c1ccc(Cl)cc1)c1ccc(Nc2c3ccccc3nc3ccccc23)cc1`, the IC50 in experiment [1] was > 1000 µg/mL; in experiment [3] it was > 500 µg/mL.
Take `COc1cc(/C=C/C(=O)c2ccc(Nc3c4ccccc4nc4ccccc34)cc2)ccc1O`: the IC50 in experiment [1] was > 1000 µg/mL; in experiment [3], > 500 µg/mL.
As to `NC1N=C(c2ccccc2Cl)C=C(c2ccc(Nc3c4ccccc4nc4ccccc34)cc2)O1` (configuration not stated), the IC50 in experiment [1] amounted to 25.01 µg/mL (≈ 52.4 µM); in experiment [3] it was 32.05 µg/mL (≈ 67.2 µM). Also, in experiment [2], it took 590 µg/mL (≈ 1240 µM) to reach half-maximal cytotoxicity (CC50).

Values taken from ChEMBL document CHEMBL2086275, “Docking studies, synthesis, characterization of some novel oxazine substituted 9-anilinoacridine derivatives and evaluation for their antioxidant and anticancer activities as topoisomerase II inhibitors” (Eur J Med Chem, 2012).
